Assay results taken from ChEMBL document CHEMBL4602700, “Discovery of WD Repeat-Containing Protein 5 (WDR5)-MYC Inhibitors Using Fragment-Based Methods and Structure-Based Design” (J Med Chem, 2020).
Activity calls are given as the source filed them. No cut-off for these calls is given here.

Legend:
[1] = target: T1, WD repeat-containing protein 5 (Homo sapiens, UniProt P61964); assay: Binding affinity to recombinant human His/FLAG-tagged WDR5 (22 to 334 residues) expressed in Escherichia coli expression system using FITC-AHx-SEEEIDVVSV as substrate by fluorescence polarization assay
[2] = target: T1, WD repeat-containing protein 5; assay: Inhibition of N-terminal FLAG-tagged human full-length WDR5 expressed in HEK293T cells harboring human C-terminal HA-tagged c-MYC assessed as reduction in WDR5-MYC interaction at 50 uM by immunoprecipitation analysis; conditions: HEK-293T
[3] = target: T1, WD repeat-containing protein 5; assay: Inhibition of WDR5 in human HEK293T cells assessed as reduction in WDR5-MYC interaction at 5 uM incubated for 24 hrs by immunoprecipitation analysis; assay type: cell-based; conditions: HEK-293T
Method in brief: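 Intact HEK293 cells (WDR5-FLAG/c-MYC-HA) at ~70% confluence, PBS-washed, treated 24 h with 5 μM compound in OptiMEM; lysates α-FLAG immunoprecipitated overnight at 4 °C, MYC co-precipitation immunoblotted, input blotted for MYC levels; normalized to vehicle; minimum two biological repeats.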

[4] = target: MLL1-ASH2L/RbBP5/WDR5/DPY30 (Homo sapiens) (UniProt P61964+Q03164+Q9UBL3+Q15291+Q9C005); assay: Inhibition of MLL1/WDR5/RBBP5/ASH2L/DPY30 complex (unknown origin) assessed as reduction in histone methyltransferase activity; assay type: protein assay
[5] = target: T1, WD repeat-containing protein 5; assay: Inhibition of N-terminal FLAG-tagged human full-length WDR5 expressed in HEK293T cells harboring human C-terminal HA-tagged c-MYC assessed as reduction in MYC recruitment RNPS1 binding site at 20 uM incubated for 10 hrs by chromatin immunoprecipitation analysis; assay type: cell-based; conditions: HEK-293T
Method in brief: (§1)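 HEK293 cells expressing HA-MYC and GFP grown to ~70% confluence, PBS-washed, treated 10 h in OptiMEM. Crosslinked 1% formaldehyde 10 min at room temperature, quenched with 125 mM glycine. Sonicated chromatin, α-HA ChIP; qPCR percent input against a 30-fold dilution of decrosslinked chromatin. One-tailed t-test; minimum three independent biological repeats.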

[6] = target: T1, WD repeat-containing protein 5; assay: Inhibition of N-terminal FLAG-tagged human full-length WDR5 expressed in HEK293T cells harboring human C-terminal HA-tagged c-MYC assessed as reduction in MYC recruitment […] binding site at 20 uM incubated for 10 hrs by chromatin immunoprecipitation analysis; assay type: cell-based; conditions: HEK-293T; method in brief: as §1
[7] = target: T1, WD repeat-containing protein 5; assay: Inhibition of N-terminal FLAG-tagged human full-length WDR5 expressed in HEK293T cells harboring human C-terminal HA-tagged c-MYC assessed as reduction in MYC recruitment ZFPM1 binding site at 20 uM incubated for 10 hrs by chromatin immunoprecipitation analysis; assay type: cell-based; conditions: HEK-293T; method in brief: as §1
[8] = target: T1, WD repeat-containing protein 5; assay: Inhibition of N-terminal FLAG-tagged human full-length WDR5 expressed in HEK293T cells harboring human C-terminal HA-tagged c-MYC assessed as reduction in MYC recruitment RPS14 binding site at 20 uM incubated for 10 hrs by chromatin immunoprecipitation analysis; assay type: cell-based; conditions: HEK-293T; method in brief: as §1
[9] = target: T1, WD repeat-containing protein 5; assay: Inhibition of N-terminal FLAG-tagged human full-length WDR5 expressed in HEK293T cells harboring human C-terminal HA-tagged c-MYC assessed as reduction in MYC recruitment RPL5 binding site at 20 uM incubated for 10 hrs by chromatin immunoprecipitation analysis; assay type: cell-based; conditions: HEK-293T; method in brief: as §1
[10] = target: T1, WD repeat-containing protein 5; assay: Inhibition of N-terminal FLAG-tagged human full-length WDR5 expressed in HEK293T cells harboring human C-terminal HA-tagged c-MYC assessed as reduction in MYC recruitment C7orf40 binding site at 20 uM incubated for 10 hrs by chromatin immunoprecipitation analysis; assay type: cell-based; conditions: HEK-293T; method in brief: as §1

Kd [1]	inhibition [2]	inhibition [3]	inhibition [4]	Compound	other results
0.4 µM	Active	Active	–	O=S(=O)(Nc1cn(C2CCCC2)cn1)c1cc(Br)cc(Cl)c1O	–
32 µM	–	–	–	O=S(=O)(Nc1nc2ccccc2s1)c1cc(Br)cc(Cl)c1O	–
8 µM	–	–	–	O=S(=O)(Nc1cn(CC2CCCO2)cn1)c1cc(Br)cc(Cl)c1O (configuration not stated)	–
5 µM	–	–	–	O=C(c1nc(NS(=O)(=O)c2cc(Br)cc(Cl)c2O)cn1C1CCCC1)N1CCC(C2CCCN2)CC1 (configuration not stated)	–
1.2 µM	–	–	–	O=S(=O)(Nc1cn(C(C2CC2)C2CC2)cn1)c1cc(Br)cc(Cl)c1O	–
–	Active	inactive	Active	O=S(=O)(Nc1cnn(C2CCCC2)c1)c1cc(Br)cc(Cl)c1O	–
11 µM	–	–	–	O=S(=O)(Nc1cn(C2CCNC2)cn1)c1cc(Br)cc(Cl)c1O (configuration not stated)	–

Continued, compound first:

Compound	Kd [1]	inhibition [2]	inhibition [3]	inhibition [4]	other results
CCOC(=O)c1nc(NS(=O)(=O)c2cc(Br)cc(Cl)c2O)cn1C1CCCC1	–	Active	Active	Active	–
CNC(=O)c1nc(NS(=O)(=O)c2cc(Br)cc(Cl)c2O)cn1C1CCCC1	–	Active	Active	Active	–
CS(=O)(=O)c1nc(NS(=O)(=O)c2cc(Br)cc(Cl)c2O)cn1C1CCCC1	–	Active	Active	Active	inhibition [5]: Active; inhibition [6]: inactive; inhibition [7]: inactive; inhibition [8]: Active; inhibition [9]: Active; inhibition [10]: Active
O=S(=O)(Nc1cn(CC2CC2)cn1)c1cc(Br)cc(Cl)c1O	2.1 µM	–	–	–	–
